Experimental findings from ChEMBL document CHEMBL3425454, “Synthesis, biological evaluation and modeling studies of terphenyl topoisomerase IIα inhibitors as anticancer agents” (Eur J Med Chem, 2015) are described below.

For test [1], the system named is MDA-MB-435. As to the kind of experiment: Cytotoxicity against human MDA-MB-435 cells assessed as cell growth inhibition after 72 hrs by MTT assay. The test is classed as functional, cell-based. As to conditions: MDA-MB-435, 72 h. An outline of the steps: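 MDA-MB-435 cells treated in triplicate with a range of concentrations for 72 h at 37°C, 5% CO2. Medium then replaced, MTT (5 mg/mL) added for 4 h, followed by overnight lysis in 10% SDS/5% isobutanol/12 mM HCl. Absorbance read at 590 nm; inhibition computed against control and blank wells. IC50 = concentration giving 50% growth inhibition, mean±SD of three experiments.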
Background: Formazan colour is commonly taken as a measure of viable cells.

Test [2] has as its target DNA topoisomerase 2-alpha (Homo sapiens) (UniProt P11388). The experiment in a line: Inhibition of human recombinant topoisomerase-2 alpha assessed as conversion of negatively supercoiled plasmid DNA pBR322 to relaxed DNA at 100 uM after 30 mins by agarose gel electrophoresis. The method in brief: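 Recombinant human TOP2α (1 unit) incubated with 0.5 μg supercoiled pBR322 in 10 mM Tris-HCl pH 7.9, 50 mM NaCl, 50 mM KCl, 5 mM MgCl2, 1 mM EDTA, 1 mM ATP, BSA; 30 min at 30 °C. Stopped with 7 mM EDTA. Products resolved on 1% agarose in TAE at 5 V/cm for 2 h and stained with ethidium bromide. Performed at least in duplicate.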

Test [3] shares this target. The experiment in a line: Inhibition of human recombinant topoisomerase-2 alpha-mediated DNA cleavage using circular supercoiled plasmid DNA as substrate.
The target in test [4] is T1, Topoisomerase I (Bos taurus) (UniProt Q2HPH0).
T1 sequence (whole entry): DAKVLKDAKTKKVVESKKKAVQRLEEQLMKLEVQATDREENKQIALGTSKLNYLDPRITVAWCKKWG
As to the kind of experiment: Inhibition of calf thymus topoisomerase-1 assessed as conversion of negatively supercoiled plasmid DNA pBR322 to relaxed DNA at 100 uM after 30 mins by agarose gel electrophoresis. The method in brief:
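Relaxation of 0.5 μg supercoiled pBR322 by 1 unit calf thymus TOP1 in 10 mM Tris-HCl pH 7.9, 150 mM NaCl, 0.1% BSA, 1 mM spermidine, 5% glycerol; 30 min at 37 °C. Reaction stopped with sarcosyl/bromophenol blue/glycerol. Products run on 1% agarose in TAE at 5 V/cm for 2 h and stained with ethidium bromide (0.5 μg/mL). Performed at least in duplicate.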

The target of test [5] is DNA topoisomerase 2-alpha (Homo sapiens) (UniProt P11388). As to the kind of experiment: Inhibition of human recombinant topoisomerase-2 alpha assessed as topoisomerase poison activity using circular supercoiled plasmid DNA as substrate.
Chain of DNA topoisomerase 2-alpha (Homo sapiens) (P11388 whole entry): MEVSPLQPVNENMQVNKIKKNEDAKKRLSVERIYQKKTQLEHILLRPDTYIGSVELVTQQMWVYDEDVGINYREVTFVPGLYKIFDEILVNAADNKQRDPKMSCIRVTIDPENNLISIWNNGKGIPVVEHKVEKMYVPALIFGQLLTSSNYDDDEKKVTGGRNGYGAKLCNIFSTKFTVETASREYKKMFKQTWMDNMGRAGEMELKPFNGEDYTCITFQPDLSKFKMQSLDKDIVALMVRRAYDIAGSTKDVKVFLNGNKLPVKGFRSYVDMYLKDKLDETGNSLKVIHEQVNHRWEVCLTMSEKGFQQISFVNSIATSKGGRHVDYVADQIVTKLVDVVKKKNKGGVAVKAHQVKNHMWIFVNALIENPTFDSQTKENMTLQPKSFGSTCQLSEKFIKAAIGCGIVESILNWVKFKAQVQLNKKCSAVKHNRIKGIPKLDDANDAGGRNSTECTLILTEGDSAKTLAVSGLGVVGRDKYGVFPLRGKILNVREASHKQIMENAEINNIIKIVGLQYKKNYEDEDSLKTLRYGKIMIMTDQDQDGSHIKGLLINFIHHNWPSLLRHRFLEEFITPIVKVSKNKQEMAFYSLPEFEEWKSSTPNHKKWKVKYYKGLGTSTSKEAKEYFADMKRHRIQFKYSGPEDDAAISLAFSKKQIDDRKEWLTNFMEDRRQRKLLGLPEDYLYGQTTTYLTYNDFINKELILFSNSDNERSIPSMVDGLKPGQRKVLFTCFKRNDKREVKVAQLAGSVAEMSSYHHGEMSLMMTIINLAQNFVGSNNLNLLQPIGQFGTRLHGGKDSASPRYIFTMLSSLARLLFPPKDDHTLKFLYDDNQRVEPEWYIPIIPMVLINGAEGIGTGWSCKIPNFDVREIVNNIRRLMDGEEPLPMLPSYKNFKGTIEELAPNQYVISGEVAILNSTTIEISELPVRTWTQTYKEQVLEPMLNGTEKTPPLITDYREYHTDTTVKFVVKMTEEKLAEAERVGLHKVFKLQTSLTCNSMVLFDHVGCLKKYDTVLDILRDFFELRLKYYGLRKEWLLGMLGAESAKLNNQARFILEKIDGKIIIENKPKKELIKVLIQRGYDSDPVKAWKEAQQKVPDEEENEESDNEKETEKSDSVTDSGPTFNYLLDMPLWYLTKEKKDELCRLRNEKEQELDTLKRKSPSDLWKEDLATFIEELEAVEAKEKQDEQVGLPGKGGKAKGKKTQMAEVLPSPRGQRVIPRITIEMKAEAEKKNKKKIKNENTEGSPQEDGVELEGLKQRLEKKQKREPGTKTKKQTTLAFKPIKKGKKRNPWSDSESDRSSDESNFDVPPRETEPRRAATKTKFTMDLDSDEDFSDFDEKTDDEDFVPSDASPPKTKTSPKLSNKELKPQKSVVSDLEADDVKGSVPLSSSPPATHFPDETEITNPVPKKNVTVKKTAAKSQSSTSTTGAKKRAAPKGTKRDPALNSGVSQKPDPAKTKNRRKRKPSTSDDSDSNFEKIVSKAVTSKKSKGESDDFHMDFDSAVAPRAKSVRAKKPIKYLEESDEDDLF

Active and inactive are the calls of the source. The calls are words filed in the database; no cut-off is given here.

Turning to `COc1c(-c2ccc(O)cc2)ccc(-c2ccc(O)c(C(=O)O)c2)c1OC`, the IC50 in test [1] is greater than 100 µM.
`COc1c(-c2ccc(O)cc2)ccc(-c2ccc(O)cc2)c1OC`: the inhibition result in test [2] is “Active”. Also, the IC50 in test [1] came to 14.7 µM.
Take `COC(=O)c1cc(-c2ccc(-c3ccc(O)cc3)c(OC)c2OC)ccc1O`: in test [1], the half-inhibitory concentration (IC50) was found to be 44.8 µM.
As to `COC(=O)c1ccc(-c2ccc(-c3ccc(O)cc3)c(OC)c2OC)cc1O`, the half-maximal inhibitory concentration (IC50) in test [1] worked out at 20.9 µM.
Still for that read-out and setting: the value for `COc1ccc(-c2ccc(-c3ccc(OC)cc3)c(OC(C)=O)c2OC(C)=O)cc1` was 96.8 µM; that for `Oc1ccc(-c2ccc(-c3ccc(O)cc3)c(O)c2O)cc1` was greater than 100 µM; that for `COc1ccc(-c2ccc(-c3ccc(C(=O)O)cc3)c(OC)c2OC)cc1OC` was greater than 100 µM.
`COc1ccc(-c2ccc(-c3ccc(OC)c(OC)c3)c(OC)c2OC)cc1OC`: the IC50 in test [1] is 90.8 µM.
Same read-out and setting: the value for `O=C(O)c1ccc(-c2ccc(-c3ccc(O)c(O)c3)c(O)c2O)cc1` was greater than 100 µM; that for `O=C(O)c1cc(-c2ccc(-c3ccc(O)cc3)c(O)c2O)ccc1O` was 99.8 µM; that for `COc1ccc(-c2cccc(OC)c2OC)cc1OC` was 23.1 µM.
Still for that read-out and setting: the result for `COc1c(-c2ccc(O)c([N+](=O)[O-])c2)ccc(-c2ccc(O)c([N+](=O)[O-])c2)c1OC` reads 61.8 µM; that for `COc1c(-c2ccc(O)cc2)ccc(-c2ccc(C(=O)O)c(O)c2)c1OC`, greater than 100 µM.
With `COc1cc([C@@H]2c3cc4c(cc3[C@@H](O[C@@H]3O[C@@H]5CO[C@@H](C)O[C@H]5[C@H](O)[C@H]3O)[C@H]3COC(=O)[C@H]23)OCO4)cc(OC)c1O` [ETOPOSIDE], the inhibition entry in test [2] was “Active”. Also, the concentration for half-maximal inhibition (IC50) in test [1] worked out at 2.81 µM.
For `CCOc1c(-c2ccc(OC)c(OC)c2)ccc(-c2ccc(OC)c(OC)c2)c1OCC`, in test [1], the IC50 was greater than 100 µM.
The same measure, in the same setting: the value for `CCOc1c(-c2ccc(O)cc2)ccc(-c2ccc(O)cc2)c1OCC` was 41.8 µM.
The same measure, in the same setting: the value for `Oc1ccc(-c2ccc(-c3ccc(O)c(O)c3)c(O)c2O)cc1` was 4.1 µM.
As for `Oc1ccc(-c2ccc(-c3ccc(O)c(O)c3)c(O)c2O)cc1O`, the inhibition entry in test [3], in test [2] and in test [4] was “Active” each time. The IC50 in test [1] was 3.96 µM. The inhibition entry in test [5] was “inactive”.
Consider `O=C(O)c1ccc(-c2ccc(-c3ccc(O)cc3)c(O)c2O)cc1O`, for which, in test [1], the concentration for half-maximal inhibition (IC50) came to 36.8 µM.
Still for that read-out and setting: the value for `COc1ccc(-c2ccc(-c3ccc(OC)c(OC)c3)c(OC(C)=O)c2OC(C)=O)cc1OC` was greater than 100 µM; that for `O=[N+]([O-])c1cc(-c2ccc(O)c([N+](=O)[O-])c2)ccc1O` was greater than 100 µM.

For orientation: IC50 means the concentration that inhibits the measured activity by half.
